Measured values as given in ChEMBL document CHEMBL1287756, “Design and synthesis of an androgen receptor pure antagonist (CH5137291) for the treatment of castration-resistant prostate cancer” (Bioorg Med Chem, 2010).
Active and inactive are the calls of the source. No cut-off for these calls is given here.

Assays:
[1] = Metabolic stability in human liver microsomes assessed as compound remaining after 15 mins by LC-MS/MS analysis; format: ADME, Microsome; conditions: read-out: Stability
Summary of the method: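 Human liver microsomes in phosphate buffer (pH 7.4) with NADPH added. Percent of parent compound remaining measured after 15 min.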

[2] = Membrane permeability by PAMPA assay; format: ADME; conditions: read-out: permeability
[3] = biological target: hERG (KCNH2) (Homo sapiens, UniProt Q12809); assay: Inhibition of human ERG at 10 uM by whole cell patch-clamp technique
Sequence of hERG (KCNH2) (Q12809 whole entry): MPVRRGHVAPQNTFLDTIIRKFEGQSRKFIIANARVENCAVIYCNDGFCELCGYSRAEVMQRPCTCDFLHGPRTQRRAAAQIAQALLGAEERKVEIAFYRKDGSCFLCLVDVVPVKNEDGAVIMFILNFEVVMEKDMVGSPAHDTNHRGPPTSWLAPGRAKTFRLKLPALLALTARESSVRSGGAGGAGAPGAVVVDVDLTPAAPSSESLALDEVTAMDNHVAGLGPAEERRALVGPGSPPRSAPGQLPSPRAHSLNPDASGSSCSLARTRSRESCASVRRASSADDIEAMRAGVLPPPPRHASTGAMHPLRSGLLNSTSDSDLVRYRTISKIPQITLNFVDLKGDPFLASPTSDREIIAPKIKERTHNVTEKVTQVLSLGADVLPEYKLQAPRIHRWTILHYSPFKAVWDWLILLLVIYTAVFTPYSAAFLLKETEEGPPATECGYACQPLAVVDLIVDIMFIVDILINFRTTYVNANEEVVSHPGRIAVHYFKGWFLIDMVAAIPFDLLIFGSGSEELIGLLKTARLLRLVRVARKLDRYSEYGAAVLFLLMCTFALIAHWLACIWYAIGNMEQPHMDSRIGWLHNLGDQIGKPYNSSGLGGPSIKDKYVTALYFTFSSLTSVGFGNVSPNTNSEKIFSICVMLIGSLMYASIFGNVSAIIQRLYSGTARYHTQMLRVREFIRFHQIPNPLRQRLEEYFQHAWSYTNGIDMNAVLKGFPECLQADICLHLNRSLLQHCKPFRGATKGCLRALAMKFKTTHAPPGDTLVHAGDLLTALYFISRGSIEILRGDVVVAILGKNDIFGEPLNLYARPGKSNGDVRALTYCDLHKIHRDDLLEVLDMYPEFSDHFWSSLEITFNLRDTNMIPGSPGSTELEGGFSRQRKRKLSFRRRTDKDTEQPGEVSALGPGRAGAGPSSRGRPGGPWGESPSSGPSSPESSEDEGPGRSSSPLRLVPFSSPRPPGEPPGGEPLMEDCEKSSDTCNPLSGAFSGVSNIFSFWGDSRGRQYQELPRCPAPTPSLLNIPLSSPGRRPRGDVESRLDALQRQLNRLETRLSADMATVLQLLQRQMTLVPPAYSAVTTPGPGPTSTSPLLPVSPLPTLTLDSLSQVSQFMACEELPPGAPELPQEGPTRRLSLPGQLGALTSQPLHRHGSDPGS
Summary of the method: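 hERG current recorded by whole-cell patch clamp; one experiment run in duplicate.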

[4] = species on record: Mus musculus; assay: Antiandrogenic activity in castrated mouse assessed as reduction in wet weight gain of seminal vesicle; format: functional
Summary of the method: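 Castrated mice, n = 4 or 5 per group; antiandrogenic activity read as change in seminal vesicle wet weight.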

[5] = biological target: T1, Androgen receptor (Homo sapiens) (UniProt P10275); conditions: HeLa
T1 sequence (whole entry): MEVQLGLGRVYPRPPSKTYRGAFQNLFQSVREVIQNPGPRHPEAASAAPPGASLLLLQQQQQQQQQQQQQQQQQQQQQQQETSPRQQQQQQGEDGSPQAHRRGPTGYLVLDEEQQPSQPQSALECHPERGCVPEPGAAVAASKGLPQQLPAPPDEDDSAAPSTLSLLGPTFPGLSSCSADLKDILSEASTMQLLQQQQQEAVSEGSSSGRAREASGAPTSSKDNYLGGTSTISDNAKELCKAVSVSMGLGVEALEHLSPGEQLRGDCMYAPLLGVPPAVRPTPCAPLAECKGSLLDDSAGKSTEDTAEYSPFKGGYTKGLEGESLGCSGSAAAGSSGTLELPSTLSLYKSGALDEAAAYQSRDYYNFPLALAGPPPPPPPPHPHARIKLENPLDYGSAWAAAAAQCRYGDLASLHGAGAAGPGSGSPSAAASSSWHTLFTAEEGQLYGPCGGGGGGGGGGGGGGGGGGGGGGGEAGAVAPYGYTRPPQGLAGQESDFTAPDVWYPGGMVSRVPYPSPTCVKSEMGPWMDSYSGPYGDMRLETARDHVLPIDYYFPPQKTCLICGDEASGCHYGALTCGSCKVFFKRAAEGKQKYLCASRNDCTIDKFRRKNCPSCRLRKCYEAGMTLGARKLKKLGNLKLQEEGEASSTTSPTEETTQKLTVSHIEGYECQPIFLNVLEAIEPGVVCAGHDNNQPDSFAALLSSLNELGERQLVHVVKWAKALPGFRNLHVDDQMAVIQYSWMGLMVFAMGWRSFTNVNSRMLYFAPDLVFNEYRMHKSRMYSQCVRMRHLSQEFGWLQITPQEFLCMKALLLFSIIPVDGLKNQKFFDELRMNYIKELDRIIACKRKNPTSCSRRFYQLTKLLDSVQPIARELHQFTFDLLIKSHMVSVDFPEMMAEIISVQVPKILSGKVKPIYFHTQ

[6] = biological target: T2, Androgen receptor (Homo sapiens, UniProt P10275); assay: Antagonist activity at human AR expressed in human HeLa cells co-transfected with MMTV-Luc-Hyg after 48 hrs by transient-luciferase reporter gene assay; format: functional, cell-based
T2 sequence (P10275 whole entry): T1 sequence (whole entry)

[7] = tested on: Mus musculus; assay: Inhibition of prostate specific antigen production in human bicalutamide-resistant LNCAP cells xenografted SCID mouse at 100 mg/kg, po qd for seven cycles of 5 days on and 2 days off measured on day 17; format: functional, organism-based; set-up: dose 100 mg/kg
Summary of the method: (§1)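 LNCaP-BC2 cells (2 × 10^6) inoculated subcutaneously into castrated 6-week-old male SCID mice. Randomised at tumour size 90–400 mm3, n = 5 per group. Oral dosing once daily in 5% gum arabic at 10 mL/kg, seven cycles of 5 days on and 2 days off. Tumour size and plasma PSA measured after 17 days. PSA expressed as day 17 level relative to day 0 level.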

[8] = tested on: LNCaP; assay: Antitumor activity against human bicalutamide-resistant LNCAP cells xenografted in SCID mouse assessed as inhibition of tumor growth at 10 mg/kg, po qd for seven cycles of 5 days on, 2 days off; format: functional, organism-based; set-up: dose 10 mg/kg; summary of the method: as §1
[9] = tested on: Canis familiaris; assay: Cardiotoxicity in anesthetized dog assessed as QT prolongation by electrocardiographic analysis; format: toxicity, organism-based, Canis lupus familiaris; conditions: in vivo
[10] = tested on: Mus musculus; assay: Inhibition of prostate specific antigen production in human bicalutamide-resistant LNCAP cells xenografted SCID mouse at 10 mg/kg, po qd for seven cycles of 5 days on and 2 days off measured on day 17; format: functional, organism-based; set-up: dose 10 mg/kg; summary of the method: as §1
[11] = tested on: LNCaP; assay: Antitumor activity against human bicalutamide-resistant LNCAP cells xenografted in SCID mouse assessed as inhibition of tumor growth at 100 mg/kg, po qd for seven cycles of 5 days on, 2 days off; format: functional, organism-based; set-up: dose 100 mg/kg; summary of the method: as §1
[12] = Metabolic stability in human liver microsomes assessed as compound remaining after 30 mins by LC-MS/MS analysis; format: ADME, Microsome; conditions: read-out: Stability
[13] = Metabolic stability in monkey liver microsomes assessed as compound remaining after 30 mins by LC-MS/MS analysis; format: ADME, Macaca mulatta, Microsome; conditions: rhesus monkey, read-out: Stability
[14] = Metabolic stability in dog liver microsomes assessed as compound remaining after 30 mins by LC-MS/MS analysis; format: ADME, Canis lupus familiaris, Microsome; conditions: read-out: Stability
[15] = Metabolic stability in rat liver microsomes assessed as compound remaining after 30 mins by LC-MS/MS analysis; format: ADME, Microsome; conditions: read-out: Stability
[16] = Metabolic stability in mouse liver microsomes assessed as compound remaining after 30 mins by LC-MS/MS analysis; format: ADME, Microsome; conditions: read-out: Stability

Row | SMILES | remaining at 0.25 h [1] | Papp [2] | inhibition at 10 µM [3] | ED50 ([4]; Mus musculus, read-out: ED50) | EC5 [5] | IC50 [6] | inhibition [7] | inhibition [8] | Activity [9] | inhibition [10] | inhibition [11] | ED50 [4] | remaining at 0.5 h [12] | remaining at 0.5 h [13] | remaining at 0.5 h [14] | remaining at 0.5 h [15] | remaining at 0.5 h [16]
1 | CC1(C)C(=O)N(c2ccc(C#N)c(Cl)c2)C(=S)N1c1cccc(S(N)(=O)=O)c1 | 100% | 1.6 ×10⁻⁶ cm/s | 58% | 84 mg/kg | > 10 µM | – | – | – | – | – | – | – | – | – | – | – | –
2 | CC1(C)C(=O)N(c2ccc(C#N)c(Cl)c2)C(=S)N1c1cncc(S(N)(=O)=O)c1 | 95% | 13 ×10⁻⁶ cm/s | 52% | – | > 10 µM | 2000 nM | – | – | – | – | – | – | – | – | – | – | –
3 | CC1(C)C(=O)N(c2ccc(C#N)c(Cl)c2)C(=S)N1c1cccc(S(N)(=O)=O)n1 | 100% | 1.3 ×10⁻⁶ cm/s | 26% | 6 mg/kg | > 10 µM | 600 nM | – | – | – | – | – | – | – | – | – | – | –
4 | CC1(C)C(=O)N(c2ccc(C#N)c(C(F)(F)F)c2)C(=S)N1c1cncc(S(N)(=O)=O)c1 | 95% | 14 ×10⁻⁶ cm/s | 33% | 6 mg/kg | > 10 µM | 1000 nM | – | – | – | – | – | – | – | – | – | – | –
5 | CC1(C)C(=O)N(c2ccc(C#N)c(C(F)(F)F)c2)C(=S)N1c1cccc(S(N)(=O)=O)n1 | 94% | 14 ×10⁻⁶ cm/s | 10% | 7 mg/kg | > 10 µM | 700 nM | Active | Active | Non-toxic | Active | Active | – | – | – | – | – | –
6 | CC1(C)C(=O)N(c2ccc(C#N)c(Cl)c2)C(=S)N1CCCS(N)(=O)=O | 100% | 25 ×10⁻⁶ cm/s | 17% | 10 mg/kg | > 10 µM | – | – | – | – | – | – | – | – | – | – | – | –
7 | CC(O)(CS(=O)(=O)c1ccc(F)cc1)C(=O)Nc1ccc(C#N)c(C(F)(F)F)c1 (configuration not stated) [BICALUTAMIDE] | 99% | – | 7.4% | – | – | – | inactive | inactive | – | inactive | inactive | 3 mg/kg | – | – | – | – | –
8 | CC1(C)NC(=S)N(c2ccc(C#N)c(Cl)c2)C1=O | – | – | – | – | 0.0002 µM | – | – | – | – | – | – | – | 0.022% | 0.027% | < 0.001% | 0.075% | 0.038%
9 | CC1(C)C(=O)N(c2ccc(C#N)c(C(F)(F)F)c2)C(=S)N1c1ccnc(S(N)(=O)=O)c1 | 97% | 12 ×10⁻⁶ cm/s | 0% | – | > 10 µM | 1000 nM | – | – | – | – | – | – | – | – | – | – | –
10 | CC1(C)C(=O)N(c2ccc(C#N)c(C(F)(F)F)c2)C(=S)N1c1cccc(S(N)(=O)=O)c1 | 100% | 8.1 ×10⁻⁶ cm/s | 41% | 63 mg/kg | > 10 µM | 300 nM | – | – | – | – | – | – | – | – | – | – | –
11 | CC1(C)NC(=S)N(c2ccc(C#N)c(C(F)(F)F)c2)C1=O | – | – | – | – | 0.001 µM | – | – | – | – | – | – | – | < 0.001% | < 0.001% | < 0.001% | < 0.001% | < 0.001%
12 | CC1(C)C(=O)N(c2ccc(C#N)c(C(F)(F)F)c2)C(=S)N1c1ccccc1 | 80% | 0.69 ×10⁻⁶ cm/s | – | – | 3 µM | 200 nM | – | – | – | – | – | – | – | – | – | – | –
